Seven compounds from ChEMBL document CHEMBL2157864, “Microwave-assisted synthesis of hydroxyphenyl nitrones with protective action against oxidative stress” (Eur J Med Chem, 2012) can be followed below.

Series [1] in a line: Antioxidant activity against peroxyl radical production assessed as trolox equivalent by ORAC assay. The format is functional. The procedure, abridged: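 Oxygen radical absorbance capacity assay, fluorescein as fluorescent probe, peroxyl radical scavenging; expressed as μmol Trolox equivalents per μmol compound, mean of n = 3 ± SD.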
In series [2] the test system is SH-SY5Y. Nature of the series: Neuroprotective activity against 6OHDA-induced toxicity in human SH-SY5Y cells assessed as cell viability at 10 uM after 24 hrs by MTT assay (reference value: 75%). The format is functional. Conditions: read-out: Activity. On the technique in general: Tetrazolium dyes change colour on reduction, which living cells bring about.
Series [3] can be described thus: Cytotoxicity against rat primary astrocytes at 10 uM after 24 hrs by MTT assay. As to conditions: astrocyte. The format is cell-based. The procedure, abridged: (§1)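 Rat primary astrocyte or microglia cultures exposed 24 h to compound (10 μM); cytotoxicity assessed in vitro.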
The test system of another series is Astrocyte. Nature of the series: Antiinflammatory activity in rat primary astrocytes assessed as inhibition of LPS-induced nitrite production at 10 uM incubated for 1 hr prior to LPS-challenge measured after 24 hrs by Greiss method. The format is functional, cell-based. In outline: (§2)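 Rat primary glial cultures (microglia or astrocytes) pre-incubated 1 h with compound, then 24 h with LPS (10 μg/mL); nitrite in culture medium measured by Griess reaction. Means ± SD of three experiments.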

Series [4] can be described thus: Cytotoxicity against rat primary microglia cells at 10 uM after 24 hrs by MTT assay. The format is cell-based. The procedure, abridged:
as §1

The subject of series [5] is SH-SY5Y. Nature of the series: Cytotoxicity against human SH-SY5Y cells at 10 to 100 uM after 24 hrs by MTT assay. The format is cell-based. The procedure, abridged: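 SH-SY5Y human neuroblastoma cells exposed to compound (10–100 μM) for 24 h; viability by MTT assay.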
Series [6] in a line: Permeability of the compound after 4 hrs by PAMPA assay. The format is ADME. Conditions: read-out: permeability. On the technique in general: The PAMPA barrier holds no transporters, so it reflects passive diffusion.
The subject of the next series is Microglia. The series is described as follows: Antiinflammatory activity in rat primary microglia cells assessed as inhibition of LPS-induced nitrite production at 10 uM incubated for 1 hr prior to LPS-challenge measured after 24 hrs by Greiss method. The series is classed as functional. In outline:
as §2

Series [7] deals with SH-SY5Y. The series is described as follows: Neuroprotective activity against SIN1-induced toxicity in human SH-SY5Y cells at 50 to 500 uM after 24 hrs by MTT assay. The format is functional, cell-based. The procedure, abridged:
(§3)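 SH-SY5Y cells pre-incubated 1 h with compound, then challenged with SIN-1 (0.5 mM; ONOO⁻ generation about 9 μM per minute by DHR method) or vehicle; viability by MTT assay. Mean ± SD, three independent experiments.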

Series [8] is described as follows: Antioxidant activity against peroxynitrite assessed as inhibition of alpha-synuclein aggregate formation at 50 uM by Western blot analysis. The series is classed as functional. The procedure, abridged: (§4)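 α-Synuclein (5 μM) exposed to authentic ONOO⁻ (200 μM) with compound (50 μM) or 1% DMSO; 12% SDS-PAGE, western blot with anti-αS and anti-3-nitrotyrosine antibodies; densitometry of anti-nitrotyrosine blots used for dose-response. Reverse-addition ONOO⁻ control included.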

Series [9] is described as follows: Antioxidant activity against peroxynitrite assessed as inhibition of RNAse nitration by Western blot analysis. The series is classed as functional. The procedure, abridged:
(§5)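 RNase A or cytochrome c (5 μM) treated with authentic ONOO⁻ (200 μM) in presence of compound; 12% SDS-PAGE and western blot probed with anti-3-nitrotyrosine antibody.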
In general terms: In western blotting, separated proteins are transferred to a membrane and probed.

Series [10] is described as follows: Antioxidant activity against peroxynitrite assessed as inhibition of alpha-synuclein nitration at 50 uM by Western blot analysis. The format is functional. The procedure, abridged:
as §4

A short description of series [11]: Antioxidant activity against peroxynitrite assessed as inhibition of cytochrome c nitration by Western blot analysis. The series is classed as functional. The procedure, abridged:
as §5

Series [12] concerns SH-SY5Y. The series is described as follows: Neuroprotective activity against SIN1-induced toxicity in human SH-SY5Y cells assessed as cell viability at 100 uM after 24 hrs by MTT assay relative to control. The series is classed as functional. As to conditions: read-out: Activity. In outline: as §3
Series [13] is described as follows: Antioxidant activity against NO2 radical assessed as mono nitreated derivative formation at 50 uM by mass spectroscopic analysis. The series is classed as functional. The procedure, abridged: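 Compound (50 μM) preincubated with excess NaNO₂ (4 mM), converting •OH to •NO₂, then 500 μM ONOO⁻ in 50 mM potassium phosphate, pH 7.4; products analysed by chromatography with mass spectrometry, tracking nitrated-product peak.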

Series [14] in a line: Antioxidant activity against OH radical production by Western blot analysis. The series is classed as functional.
The test system of series [15] is SH-SY5Y. The series is described as follows: Neuroprotective activity against SIN1-induced toxicity in human SH-SY5Y cells after 24 hrs by MTT assay. The format is functional, cell-based. In outline:
as §3

The subject of series [16] is SH-SY5Y. Nature of the series: Neuroprotective activity against SIN1-induced toxicity in human SH-SY5Y cells assessed as cell viability at 500 uM after 24 hrs by MTT assay relative to control. The format is functional. Conditions: read-out: Activity. The procedure, abridged: as §3
Series [17] is described as follows: Antioxidant activity against CO3 radical production by Western blot analysis. The format is functional.
Series [18] can be described thus: Antioxidant activity against peroxynitrite assessed as inhibition of alpha-synuclein nitration by Western blot analysis. The format is functional. The procedure, abridged: as §4
The nature of series [19]: Antioxidant activity against NO2 radical production by Western blot analysis. The series is classed as functional.
A short description of series [20]: Antioxidant activity against peroxynitrite radical at 50 uM by mass spectroscopic analysis. The series is classed as functional. In outline: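 Compound (50 μM) reacted with 500 μM ONOO⁻ in 50 mM potassium phosphate, pH 7.4, without NaNO₂; reaction products resolved chromatographically and characterised by mass spectrometry.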

The source made the active and inactive calls. The calls are words filed in the database; no cut-off is given here.

Turning to `CC(C)(C)/[N+]([O-])=C/c1ccccc1O`, the Activity is 2.6 equiv in series [1], “Non-toxic” in series [3], “Non-toxic” in series [4] and “Non-toxic” with SH-SY5Y [5]. The viability at 10 µM in the series with SH-SY5Y [2] came to 100%. In addition, the inhibition result with Astrocyte and in the series with Microglia was “Active” each time. Further, in series [6], the Papp at 4 h came to 37.5 ×10⁻⁶ cm/s. The outcome with SH-SY5Y [7] was inactive.
For the compound `CC(C)(C)c1cc(/C=[N+](\[O-])C(C)(C)C)cc(C(C)(C)C)c1O`, the Activity was 2 equiv in series [1], “Non-toxic” in series [3], “Non-toxic” in series [4] and “Non-toxic” in the series on SH-SY5Y [5]. In addition, in the series with SH-SY5Y [2], the viability at 10 µM amounted to 100%. Further, the inhibition entry (in series [8]; in [9]; in the series on Astrocyte; in series [10]; in the series on Microglia; in [11]) was “Active” in each case. The Papp at 4 h in series [6] was found to be 10.2 ×10⁻⁶ cm/s. Also, the outcome in the series with SH-SY5Y [7] was inactive.
As for `CCn1cc(C(=O)O)c(=O)c2cc(F)c(N3CCNCC3)nc21` [ENOXACIN], in series [6], the Papp at 4 h came out at 1.7 ×10⁻⁶ cm/s.
As to `CNCCCN1c2ccccc2CCc2ccccc21` [DESIPRAMINE], the Papp at 4 h in series [6] is 14.4 ×10⁻⁶ cm/s.
Take `CC(C)(C)/[N+]([O-])=C/c1ccc(O)cc1`: the viability at 100 µM in the series on SH-SY5Y [12] is 91%. For the same compound, the result in series [13], in series [14], in [17], in series [19] and in [20] was Active. In addition, the Activity in series [1] is 3.2 equiv; in the series on SH-SY5Y [15], “Dose-dependent effect”; in series [3], “Non-toxic”; in series [4] it was “Non-toxic”; in the series with SH-SY5Y [5], “Non-toxic”. Moreover, the viability at 10 µM with SH-SY5Y [2] was found to be 100%. In addition, the inhibition result (in series [8]; in series [9]; with Astrocyte; in [10]; with Microglia; in series [11]) was “Active” each time. The viability at 500 µM in the series on SH-SY5Y [16] was found to be 100%. Also, the inhibition result in [18] is “Dose-dependent effect”. Further, the Papp at 4 h in series [6] was 0.2 ×10⁻⁶ cm/s.
Take `CC(C)(C)/[N+]([O-])=C/c1ccccc1`: the Activity in series [1] stood at 0.014 equiv.
In the case of `CN1C(C(=O)Nc2ccccn2)=C(O)c2ccccc2S1(=O)=O` [PIROXICAM], the Papp at 4 h in series [6] came to 1.6 ×10⁻⁶ cm/s.
